Each compound was assayed on MOLT-4 (assay: Compound was tested for inhibition of cell permeability by measuring the spectrin breakdown product in intact MOLT-4 cells at 1 uM). Conditions: Homo sapiens.
Format: functional
How it was run: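 In intact MOLT-4 human leukemia T cells, calpain was activated by ionomycin. Spectrin breakdown product was measured, and inhibition is given as percent at a single 1 μM test concentration.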

| SMILES | inhibition at 1 µM [%] |
| --- | --- |
| CC(C)C[C@H](NC(=O)OCc1ccccc1)C(=O)N[C@@H](Cc1ccccc1)C(=O)C(=O)NOC1CCC(C)CC1 (stereo partly specified) | 26 |

What follows are compounds tested on MOLT-4 (assay: Inhibition of cell permeability by measuring the spectrin breakdown product in intact MOLT-4 cells). Conditions: Homo sapiens.
Format: functional, cell-based
How it was run: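 Intact MOLT-4 cells (human leukemia T-cell line) had calpain activated with ionomycin. Cell permeability was read as inhibition of the spectrin breakdown product. Potency is reported as IC50.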

| SMILES | IC50 [nM] |
| --- | --- |
| CONC(=O)C(=O)[C@H](Cc1ccccc1)NC(=O)[C@H](CC(C)C)NC(=O)OCc1ccccc1 | 900 |
| CC(C)C[C@H](NC(=O)OCc1ccccc1)C(=O)N[C@@H](Cc1ccccc1)C(=O)C(=O)NOCc1c(F)c(F)c(F)c(F)c1F | 2900 |
| CS(=O)(=O)N[C@H](COCc1ccccc1)C(=O)N[C@@H](Cc1ccccc1)C(=O)C(=O)NOCc1ccccc1 | 900 |
| CC(C)C[C@H](NC(=O)OCc1ccccc1)C(=O)N[C@@H](Cc1ccccc1)C(=O)C(=O)NOCc1ccccc1 | 600 |
| CC(C)[C@@H](NC(=O)OCc1ccccc1)C(=O)N[C@@H](Cc1ccccc1)C(=O)C(=O)NOCc1ccccc1 | 600 |
| CCONC(=O)C(=O)[C@H](Cc1ccccc1)NC(=O)[C@H](CC(C)C)NC(=O)OCc1ccccc1 | 1100 |
| CC(C)C[C@H](NC(=O)OCc1ccccc1)C(=O)N[C@@H](Cc1ccccc1)C(=O)C(=O)NOC(C)(C)C | 3900 |

More lines, now with the values ahead:

| IC50 [nM] | SMILES |
| --- | --- |
| 500 | CCCC[C@H](NC(=O)[C@@H](NC(=O)OCc1ccccc1)C(C)C)C(=O)C(=O)NOCc1ccccc1 |
| 200 | CONC(=O)C(=O)[C@H](Cc1ccccc1)NC(=O)[C@H](CC(C)C)NC(=O)[C@H](CC(C)C)NC(=O)OCc1ccccc1 |
| 200 | CC(C)C[C@H](NC(=O)OCc1ccccc1)C(=O)N[C@@H](CC(C)C)C(=O)N[C@@H](Cc1ccccc1)C(=O)C(=O)NOCc1ccccc1 |
